In ChEMBL document CHEMBL2034868, “Synthesis of methoxylated goniothalamin, aza-goniothalamin and γ-pyrones and their in vitro evaluation against human cancer cells” (Bioorg Med Chem, 2012):

Assays:
NCI-H460 = experiment: Growth inhibition of human NCI-H460 cells after 48 hrs by sulforhodamine B assay; type: functional
Outline: (§1)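 Cells in 96-well plates were exposed for 48 h at 37 °C in 5% CO2 to compounds at 0.25, 2.5, 25 and […] in DMSO/RPMI. Doxorubicin was the positive control at […]. Cells were then fixed with 50% trichloroacetic acid and stained with sulforhodamine B, with protein read at 540 nm. TGI (the concentration where T = T0) was taken by non-linear regression of each cell line's concentration-response curve.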

786-0 = experiment: Growth inhibition of human 786-0 cells after 48 hrs by sulforhodamine B assay; type: functional; outline: as §1
[1] = Growth inhibition of human NCI/ADR cells after 48 hrs by sulforhodamine B assay; type: functional; outline: as §1
OVCAR-3 = experiment: Growth inhibition of human OVCAR3 cells after 48 hrs by sulforhodamine B assay; type: functional; outline: as §1
MCF7 = experiment: Growth inhibition of human MCF7 cells after 48 hrs by sulforhodamine B assay; type: functional; outline: as §1
HT-29 = experiment: Growth inhibition of human HT-29 cells after 48 hrs by sulforhodamine B assay; type: functional; outline: as §1
U-251 = experiment: Growth inhibition of human U251 cells after 48 hrs by sulforhodamine B assay; type: functional; outline: as §1
[2] = Growth inhibition of human HaCaT cells after 48 hrs by sulforhodamine B assay; type: cell-based; outline: as §1

SMILES	GI (NCI-H460) [µM]	GI (786-0) [µM]	GI [1] [µM]	GI (OVCAR-3) [µM]	GI (MCF7) [µM]	GI (HT-29) [µM]	GI (U-251) [µM]	TGI at 48 h [2] [µM]
O=C1C=CCC(/C=C/c2ccccc2)N1 (stereo not drawn)	928.5	>1254.8	966.6	>1254.8	607.4	1195.8	797.6	> 1250
COc1ccc(/C=C/C2CC=CC(=O)N2)cc1OC (stereo not drawn)	>964.1	>964.1	>964.1	>964.1	>964.1	>964.1	>964.1	> 964
O=C1C=CCC(/C=C/c2ccccc2C(F)(F)F)N1 (stereo not drawn)	194.7	123.4	40.6	329.3	120.2	195.4	69.9	249
O=C1C=CCC(/C=C/c2ccc(C(F)(F)F)cc2)N1 (stereo not drawn)	150.4	127.8	71.8	126	149.5	139.2	130.3	174
COc1cc(OC)c(OC)cc1/C=C/C1CC=CC(=O)N1 (stereo not drawn)	>864.1	>864.1	>864.1	>864.1	>864.1	>864.1	>864.1	> 864
O=C1C=COC(/C=C/c2ccc(C(F)(F)F)cc2)C1 (stereo not drawn)	95.6	39.6	51.6	58.2	41.2	33.3	38.6	123
COc1ccc(/C=C/C2CC=CC(=O)N2)c(OC)c1 (stereo not drawn)	>964.1	>964.1	>964.1	>964.1	>964.1	>964.1	>964.1	> 964
O=c1ccoc(/C=C/c2ccccc2)c1	508.5	409.9	514.2	545.5	691.1	344.1	285.4	711
COc1ccc(-c2cc(=O)cco2)cc1	>1236.3	>1236.3	>1236.3	>1236.3	>1236.3	>1236.3	>1236.3	> 1240
COc1cccc2c1C(=O)c1c(O)c3c(c(O)c1C2=O)C[C@@](O)(C(=O)CO)C[C@@H]3O[C@H]1C[C@H](N)[C@H](O)[C@H](C)O1 [DOXORUBICIN]	1.3	2.1	13.5	6.3	3.7	13.9	2.4	0.8
COc1ccc(/C=C/C2CC(=O)C=CO2)cc1OC (stereo not drawn)	89.6	145.1	145.8	74.3	130.2	123.2	86.9	134
O=C1C=COC(/C=C/c2ccc3c(c2)OCO3)C1 (stereo not drawn)	147.4	104.1	186.8	101.7	81.4	126.9	77	145
COc1ccc(/C=C/c2cc(=O)cco2)cc1OC	545.5	635.4	407.9	540.2	953.6	806.7	338.9	690
COc1ccc(/C=C/c2cc(=O)cco2)cc1	606.1	376.8	309.9	327.9	395.9	379.2	278.4	710
COc1cc(/C=C/C2CC=CC(=O)N2)cc(OC)c1 (stereo not drawn)	145.5	173.4	203.2	232.1	146.4	196.6	169.9	212
O=C1C=COC(/C=C/c2ccccc2)C1 (stereo not drawn)	82.4	138.2	105.3	58.2	152.6	123.6	121.8	126
